Where “and” joins values, the source holds several entries; their conditions need not be identical. Identical values can stand only once.
Columns and labels:
Fibroblast = assay: Multiplex assay against human fibroblast; assay type: toxicity, cell-based; conditions: 10 µM, compound concentration 10 uM
In short: (§1)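 Compound was added to live cells that had been stained at seeding with Hoechst33342, BioTracker Green Microtubule Cytoskeleton Dye, MitoTracker Red and Annexin V Alexa Fluor 680, and imaging followed on a CQ1 microscope at 37°C and 5% CO2. CellPathfinder machine-learning gating divided cells into Hoechst high-intensity objects or normal cells, normal cells into healthy, pyknosed or fragmented nuclei, and pyknosed cells into mitotic or apoptotic. Tubulin, mitochondrial-mass and membrane-permeability phenotypes are per cents of healthy-nucleus cells.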

HEK-293T = assay: Multiplex assay against HEK293T; assay type: toxicity, cell-based; conditions: human, 10 µM, compound concentration 10 uM; in short: as §1

## COc1cc(C)c(Sc2cnc(NC(=O)c3ccc(CNC(C)C(C)(C)C)cc3)s2)cc1C(=O)N1CCN(C(C)=O)CC1 (centres undefined)
Fibroblast; 12 h, replicate 1
  Population Apoptotic (%): 67% and 75%
  Population Fragmented Nuclei (%): 22% and 35%
  Population Healthy Nuclei (%): 60% and 50%
  Population Hoechst High Intensity Objects (%): 12%
  Population Membrane Permeable-Phenotype (%): 6%
  Population Mitotic Cells (%): 32% and 25%
  Population Normal (%): 87%
  Population Pyknosed Nuclei (%): 14%
  Population Tubulin-Different-Phenotype (%): 4% and 12%
  Total Cell Count: 276 and 186
Fibroblast; 12 h, replicate 2
  Population Apoptotic (%): 50% and 40%
  Population Fragmented Nuclei (%): 46% and 56%
  Population Healthy Nuclei (%): 38% and 33%
  Population Hoechst High Intensity Objects (%): 29% and 43%
  Population Membrane Permeable-Phenotype (%): 10% and 11%
  Population Mitochondria Different-Phenotype (%): 10% and 27%
  Population Mitotic Cells (%): 50% and 60%
  Population Normal (%): 70% and 56%
  Population Pyknosed Nuclei (%): 16% and 9%
  Total Cell Count: 71 and 94
Fibroblast; 24 h, replicate 1
  Population Apoptotic (%): 57% and 91%
  Population Fragmented Nuclei (%): 18% and 31%
  Population Healthy Nuclei (%): 69% and 53%
  Population Hoechst High Intensity Objects (%): 17% and 13%
  Population Membrane Permeable-Phenotype (%): 9% and 6%
  Population Normal (%): 82% and 86%
  Population Pyknosed Nuclei (%): 14%
  Total Cell Count: 264 and 192
Fibroblast; 24 h, replicate 2
  Population Apoptotic (%): 33% and 66%
  Population Fragmented Nuclei (%): 46% and 54%
  Population Healthy Nuclei (%): 42% and 33%
  Population Hoechst High Intensity Objects (%): 23% and 42%
  Population Membrane Permeable-Phenotype (%): 8% and 22%
  Population Mitotic Cells (%): 66% and 33%
  Population Normal (%): 76% and 57%
  Population Pyknosed Nuclei (%): 11%
  Total Cell Count: 71 and 92
HEK-293T; 12 h, replicate 1
  Population Apoptotic (%): 22% and 18%
  Population Fragmented Nuclei (%): 20% and 17%
  Population Healthy Nuclei (%): 47% and 68%
  Population Hoechst High Intensity Objects (%): 19% and 8%
  Population Membrane Permeable-Phenotype (%): 6% and 3%
  Population Mitotic Cells (%): 77% and 81%
  Population Normal (%): 80% and 91%
  Population Pyknosed Nuclei (%): 31% and 13%
  Total Cell Count: 653 and 686
HEK-293T; 12 h, replicate 2
  Population Fragmented Nuclei (%): 4% and 5%
  Population Healthy Nuclei (%): 86% and 89%
  Population Hoechst High Intensity Objects (%): 3% and 2%
  Population Membrane Permeable-Phenotype (%): 1%
  Population Mitochondria Different-Phenotype (%): 22% and 9%
  Population Mitotic Cells (%): 85% and 95%
  Population Normal (%): 96% and 97%
  Population Pyknosed Nuclei (%): 9% and 4%
  Total Cell Count: 1194 and 1652
HEK-293T; 24 h, replicate 1
  Population Apoptotic (%): 28% and 21%
  Population Fragmented Nuclei (%): 19% and 13%
  Population Healthy Nuclei (%): 65% and 78%
  Population Hoechst High Intensity Objects (%): 14% and 6%
  Population Membrane Permeable-Phenotype (%): 10% and 6%
  Population Mitotic Cells (%): 71% and 78%
  Population Normal (%): 85% and 93%
  Population Pyknosed Nuclei (%): 14% and 7%
  Total Cell Count: 664 and 754

— ChEMBL document CHEMBL4689842, “EUbOPEN Chemogenomics Library wave 1” (2021)
